Measurements from ChEMBL document CHEMBL4842338, “System-oriented optimization of multi-target 2,6-diaminopurine derivatives: Easily accessible broad-spectrum antivirals active against flaviviruses, influenza virus and SARS-CoV-2” (Eur J Med Chem, 2021).
Calls of active or inactive are those of the source. The rule behind the calls is not given here.

Assays:
[1] = Cytotoxicity against African green monkey Vero E6 cells infected with SARS-COV-2 by celltiter-glo luminescent cell viability assay; type: cell-based, Vero C1008; conditions: chlorocebus sabaeus, Vero E6 cells infected with SARS-COV-2
Summary of the method: (§1)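 Compound-exposed cells assessed by CellTiter-Glo luminescence versus DMSO control; CC50 from dose-response.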

West Nile virus = test: Antiviral activity against West Nile virus lineage 1 (Italy/2009) infected in pre-seeded Huh-7 cells assessed as inhibition of viral replication incubated for 48 hrs by immunodetection based plaque reduction assay; type: functional, organism-based; conditions: Huh-7, 48 h
SARS-CoV-2 [2] = test: Antiviral activity against SARS-COV 2 infected in human Caco-2 cells assessed as inhibition of viral replication at MOI of 0.01 and incubated after 2 hrs post infection for 48 hrs by immunodetection assay; type: functional, organism-based; conditions: Severe acute respiratory syndrome coronavirus 2, Caco-2
[3] = Selectivity index, ratio of CC50 for human Huh-7 cells to IC50 for Dengue virus serotype 2 New Guinea C infected in pre-seeded Huh-7 cells assessed as inhibition of viral replication incubated for 72 hrs by immunodetection based secondary yield reduction assay; type: toxicity, cell-based; conditions: read-out: Selectivity Index
[4] = Inhibition of full length ZIKA virus NS5 RNA dependent RNA polymerase incubated for 10 mins by picogreen staining based fluorescent analysis (Rvb= 1+/-0.2 uM)
[5] = Antioxidant activity assessed as inhibition of ABTS radical scavenging activity at 10 uM to 1 mM measured after 10 mins; type: functional
Summary of the method: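 ABTS radical solution diluted in ethanol (1:100) to A734 0.70; 3.0 mL mixed with 30 μL sample in DMSO at 10 μM–1 mM; A734 read after exactly 10 min; ascorbic acid reference; % scavenging = (A0−As)/A0×100.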

Influenza A virus [6] = test: Antiviral activity against Influenza A Puerto Rico/8/34/H1N1 infected in human A549 cells assessed as inhibition of hemagglutinin expression at 20 uM pretreated for 2 hrs followed by infection of fresh cell monolayer of A549 cells with supernatant for 24 hrs by In-cell western assay; type: functional, organism-based; conditions: A/Puerto Rico/8/1934(H1N1)
Summary of the method: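 A549 cells infected with PR8 H1N1 and given 20 μM compound: 2 h before infection (PRE), 1 h during adsorption (DUR), or 24 h after adsorption (POST); supernatants used to infect fresh monolayers for 24 h; anti-HA in-cell western; RFU as % of untreated infected; 3 replicates from two experiments.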

Influenza A virus [7] = test: (§2) Antiviral activity against Influenza A virus (A/parrot/Ulster/73(H7N1)) infected in human A549 cells assessed as reduction in viral protein expression at 20 uM treated for 1 hr during viral adsorption followed by staining with anti-Flu antibody observed at 24 hrs post infection by In-cell western assay; type: functional, organism-based
Influenza A virus [8] = test: as §2, with “24 hrs post” for “1 hr during”; type: functional, organism-based
A549 = test: Cytotoxicity against human A549 cells assessed as reduction in cell viability measured after 24 hrs by MTT assay; type: cell-based; conditions: a549, 24 h
[9] = Selectivity index, ratio of CC50 for human Huh-7 cells infected with SARS-COV-2 to IC50 for SARS-COV 2 infected in human Huh-7; type: toxicity; conditions: read-out: Selectivity Index
Influenza A virus [10] = test: Antiviral activity against Influenza A Puerto Rico/8/34/H1N1 infected in human A549 cells assessed as reduction in viral protein expression at 20 uM treated for 1 hr during viral adsorption followed by staining with anti-Flu antibody observed at 24 hrs post infection by In-cell western assay; type: functional, organism-based; conditions: A/Puerto Rico/8/1934(H1N1)
[11] = target: Src (Proto-oncogene tyrosine-protein kinase Src) (Homo sapiens, UniProt P12931); test: Inhibition of human recombinant N terminal His6 tagged full length Src assessed as residual activity at 5 uM using KVEKIGEGTYGVVYK as a substrate in the presence of NP-40 incubated for 10 mins by scintillation counting analysis relative to control; conditions: probe KVEKIGEGTYGVVYK, read-out: Activity
Src (Proto-oncogene tyrosine-protein kinase Src), sequence (P12931 2-536 limits assumed): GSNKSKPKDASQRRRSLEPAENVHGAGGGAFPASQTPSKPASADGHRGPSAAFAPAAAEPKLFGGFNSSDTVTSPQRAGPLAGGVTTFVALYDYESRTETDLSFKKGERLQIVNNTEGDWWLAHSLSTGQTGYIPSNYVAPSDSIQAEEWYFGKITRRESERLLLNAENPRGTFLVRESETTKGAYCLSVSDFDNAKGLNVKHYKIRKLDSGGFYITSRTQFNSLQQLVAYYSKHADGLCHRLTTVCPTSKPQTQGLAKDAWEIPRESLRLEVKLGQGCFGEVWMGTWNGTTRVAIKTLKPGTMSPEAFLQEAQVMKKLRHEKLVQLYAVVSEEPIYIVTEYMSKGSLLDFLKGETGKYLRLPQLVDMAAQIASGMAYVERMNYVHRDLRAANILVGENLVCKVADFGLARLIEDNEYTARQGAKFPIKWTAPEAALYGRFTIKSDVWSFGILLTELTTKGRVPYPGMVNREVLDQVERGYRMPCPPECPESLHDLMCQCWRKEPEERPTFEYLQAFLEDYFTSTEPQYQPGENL
Summary of the method: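 Compounds at fixed 5 μM; 10–50 ng kinase, substrate and NP-40/BSA per supplementary table, 10 μL at 30 °C for 10 min in low-binding tubes. Reactions spotted on filter, dried, scintillation counted. Mean ± SD of two independent experiments.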

dengue virus type 2 = test: Antiviral activity against Dengue virus serotype 2 New Guinea C infected in pre-seeded Huh-7 cells assessed as inhibition of viral replication incubated for 72 hrs by immunodetection based direct yield reduction assay; type: functional, organism-based; conditions: huh-7
[12] = Selectivity index, ratio of CC50 for African green monkey Vero E6 cells infected with SARS-COV-2 to IC50 for SARS-COV 2 infected in monkey Vero E6 cells; type: toxicity, cell-based, Vero C1008; conditions: read-out: Selectivity Index
[13] = Selectivity index, ratio of CC50 for MDCK cells to IC50 for Influenza A Puerto Rico/8/34/H1N1 infected in MDCK cells; type: toxicity, cell-based; conditions: dog, read-out: Selectivity Index
Summary of the method: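 MDCK or A549 cells (2.5 × 10⁵/well) infected with A/Puerto Rico/8/34 H1N1 for 1 h at 37 °C, then washed. Compound (0.5–20 μM) added in 2% FBS medium for 24 h, with DMSO final ≤0.2%. Virus in supernatants read by hemagglutination. CC₅₀ by MTT (2 × 10⁴ cells/well, same concentrations, 24 h, absorbance 570 nm). SI = CC₅₀/IC₅₀.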

[14] = Selectivity index, ratio of CC50 for human Huh-7 cells to IC50 for Zika virus H/PF/2013 infected in pre-seeded Huh-7 cells assessed as inhibition of viral replication incubated for 72 hrs by immunodetection based secondary yield reduction assay; type: toxicity, cell-based; conditions: read-out: Selectivity Index
SARS-CoV-2 [15] = test: Antiviral activity against SARS-COV 2 infected in monkey Vero E6 cells assessed as inhibition of viral replication at MOI of 0.01 and incubated after 2 hrs post infection for 48 hrs by direct yield reduction assay; type: functional, organism-based; conditions: Severe acute respiratory syndrome coronavirus 2, Vero C1008
[16] = Toxicity in human A549 cells assessed as effect on host cell membrane; type: cell-based
Zika virus = test: Antiviral activity against Zika virus H/PF/2013 infected in pre-seeded Huh-7 cells assessed as inhibition of viral replication incubated for 72 hrs by immunodetection based secondary yield reduction assay; type: functional, organism-based; conditions: H/PF/2013, Huh-7, 72 h
[17] = Cytotoxicity against human Huh-7 cells assessed as reduction in cell viability by Celltiter-Glo luminescent cell viability assay; type: cell-based; conditions: Huh-7 cells; summary of the method: as §1
Influenza A virus [18] = test: as §2, with “24 hrs, pdp” for “1 hr during”; type: functional, organism-based
Influenza A virus [19] = test: Antiviral activity against Influenza A Puerto Rico/8/34/H1N1 infected in human A549 cells assessed as reduction in viral protein expression at 20 uM treated for 24 hrs pdp viral adsorption followed by staining with anti-Flu antibody observed at 24 hrs post infection by In-cell western assay; type: functional, organism-based; conditions: A/Puerto Rico/8/1934(H1N1)
Influenza A virus [20] = test: Antiviral activity against Influenza A/California/04/2009H1N1 infected in human A549 cells assessed as reduction in viral protein expression at 20 uM treated for 24 hr pdp viral adsorption followed by staining with anti-Flu antibody observed at 24 hrs post infection by In-cell western assay; type: functional, organism-based
[21] = Selectivity index, ratio of CC50 for human Caco-2 cells infected with SARS-COV-2 to IC50 of SARS-COV 2 infected in human Caco-2 cells; type: toxicity, cell-based; conditions: read-out: Selectivity Index

SMILES: FC(F)(F)c1cccc(Nc2nc(NCCOc3ccccc3)nc3[nH]cnc23)c1
- CC50 [1]: 200 µM
- IC50 (West Nile virus): 3.9 µM
- IC50 (SARS-CoV-2 [2]): 5.9 µM
- selectivity ratio at 72 h [3]: 77
- IC50 [4]: 12.8 µM
- Activity [5]: Active
- inhibition (Influenza A virus [6]): inactive
- Activity (Influenza A virus [7]): Active
- Activity (Influenza A virus [8]): Active
- CC50 (A549): 106 µM
- selectivity ratio [9]: 74
- Activity (Influenza A virus [10]): Active
- activity at 10 min, 5 µM [11]: 47%
- IC50 (dengue virus type 2): Not Active
- selectivity ratio [12]: 4
- selectivity ratio [13]: 14.5
- selectivity ratio at 72 h [14]: 182
- IC50 (SARS-CoV-2 [15]): 53.4 µM
- Activity [16]: Toxic
- IC50 (Zika virus): 1.1 µM
- CC50 [17]: 200 µM
- Activity (Influenza A virus [18]): Active
- Activity (Influenza A virus [19]): Active
- Activity (Influenza A virus [20]): Active
- selectivity ratio [21]: 14
